Experimental data: ChEMBL document CHEMBL3992505, “Optimization of substituted imidazobenzodiazepines as novel asthma treatments” (Eur J Med Chem, 2017)
The source made the active and inactive calls. The rule behind the calls is not given here.

Experiments:
Liver [1] = experiment: Half life in mouse liver microsomes at 10 uM by LC-MS/MS analysis; type: ADME, microsome; conditions: microsomes, 10 µM
[2] = Tmax in mouse lung at 5 mg/kg, ip by LC/MS/MS analysis; type: ADME, organism-based
[3] = Cytotoxicity in human BEAS2B cells after 48 hrs by Cell-titer Glo reagent based assay; parameters: species or system BEAS-2B; conditions: read-out: LD50
Procedure, shortened: (§1)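 Cells (HEK293, HepG2 or BEAS2B) exposed to compounds at a range of concentrations for 48 h; viability read by Cell-Titer Glo luminescence. Normalized to DMSO (negative) and 3-dibutylamino-1-(4-hexyl-phenyl)-propan-1-one at 150 μM final in DMSO (positive).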

Blood [4] = experiment: Drug metabolism in mouse blood assessed as (S)-7-Methoxy-N-methyl-9-oxo-11,12,13,13a-tetrahydro-9H-benzo[e]imidazo[5,1-c]pyrrolo[1,2-a][1,4]diazepine-1-carboxamide formation at 5 mg/kg, ip after 3 mins by LC/MS/MS analysis; type: ADME, organism-based; conditions: in vivo, 0.05 h
Cavia porcellus = species on record: Cavia porcellus; experiment: Inhibition of substance P-induced smooth muscle contractile force in guinea pig tracheal rings at 16 uM after 1 hr; type: functional
Blood [5] = experiment: Drug metabolism in mouse blood assessed as (S)-7-Methoxy-9-oxo-11,12,13,13a-tetrahydro-9H-benzo[e]imidazo[5,1-c]pyrrolo[1,2-a][1,4]di-azepine-1-carboxylic acid formation at 5 mg/kg, ip by LC/MS/MS analysis; type: ADME, organism-based; conditions: in vivo
[6] = target: T1, GABA-A receptor; alpha-1/beta-3/gamma-2 (Homo sapiens, UniProt P14867+P18507+P28472); experiment: Activity at GABAA alpha1beta3gamma2 receptor (unknown origin) expressed in HEK293T cells assessed as potentiation of GABA-mediated increase in channel current under holding potential at -80 mV at 1 uM by patch clamp assay; type: cell-based
T1 sequence (P14867 whole entry): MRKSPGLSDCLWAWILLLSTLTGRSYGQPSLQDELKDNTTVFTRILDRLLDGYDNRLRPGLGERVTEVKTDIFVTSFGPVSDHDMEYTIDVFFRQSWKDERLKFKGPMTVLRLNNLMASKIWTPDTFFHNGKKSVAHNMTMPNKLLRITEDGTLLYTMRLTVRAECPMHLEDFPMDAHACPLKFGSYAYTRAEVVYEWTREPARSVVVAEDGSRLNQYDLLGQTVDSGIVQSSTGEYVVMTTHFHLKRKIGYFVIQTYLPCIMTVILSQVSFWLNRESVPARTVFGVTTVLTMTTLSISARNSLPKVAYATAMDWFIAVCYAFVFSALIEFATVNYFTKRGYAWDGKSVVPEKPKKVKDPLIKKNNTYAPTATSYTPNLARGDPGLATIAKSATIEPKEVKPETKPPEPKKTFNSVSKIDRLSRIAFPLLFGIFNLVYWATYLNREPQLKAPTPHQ
T1 sequence (P18507 whole entry): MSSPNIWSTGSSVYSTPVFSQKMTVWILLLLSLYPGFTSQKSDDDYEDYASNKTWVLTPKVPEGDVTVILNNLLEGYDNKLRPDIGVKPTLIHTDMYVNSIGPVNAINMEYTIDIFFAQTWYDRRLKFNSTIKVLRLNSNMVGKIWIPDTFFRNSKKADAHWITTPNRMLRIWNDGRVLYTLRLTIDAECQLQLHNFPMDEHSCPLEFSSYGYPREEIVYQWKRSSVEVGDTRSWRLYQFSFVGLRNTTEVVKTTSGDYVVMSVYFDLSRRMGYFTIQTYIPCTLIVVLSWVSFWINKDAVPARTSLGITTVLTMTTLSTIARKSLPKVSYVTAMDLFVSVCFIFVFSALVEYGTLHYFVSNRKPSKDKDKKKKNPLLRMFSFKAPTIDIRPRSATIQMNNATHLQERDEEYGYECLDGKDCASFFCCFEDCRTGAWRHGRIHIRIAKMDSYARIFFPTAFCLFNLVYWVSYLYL
T1 sequence (P28472 whole entry): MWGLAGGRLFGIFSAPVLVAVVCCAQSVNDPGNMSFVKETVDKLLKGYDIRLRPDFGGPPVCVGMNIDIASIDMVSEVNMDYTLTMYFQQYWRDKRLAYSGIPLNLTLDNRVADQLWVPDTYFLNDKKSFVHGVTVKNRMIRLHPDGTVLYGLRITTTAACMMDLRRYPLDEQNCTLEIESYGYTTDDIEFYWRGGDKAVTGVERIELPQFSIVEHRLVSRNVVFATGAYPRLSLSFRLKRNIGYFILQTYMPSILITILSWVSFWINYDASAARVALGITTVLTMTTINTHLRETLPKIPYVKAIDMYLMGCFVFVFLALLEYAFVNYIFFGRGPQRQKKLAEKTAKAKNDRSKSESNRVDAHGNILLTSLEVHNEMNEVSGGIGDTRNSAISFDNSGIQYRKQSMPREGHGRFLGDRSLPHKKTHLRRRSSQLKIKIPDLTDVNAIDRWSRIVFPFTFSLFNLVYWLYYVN

[7] = Half life in mouse brain at 5 mg/kg, ip by LC/MS/MS analysis; type: ADME, organism-based
[8] = target: GABA A receptor alpha-4/beta-3/gamma-2 (Homo sapiens) (UniProt P18507+P28472+P48169); experiment: Activity at GABAA alpha4beta3gamma2 receptor (unknown origin) expressed in HEK293T cells assessed as potentiation of GABA-mediated increase in channel current under holding potential at -80 mV at 1 uM by patch clamp assay; type: cell-based
[9] = Tmax in mouse brain at 5 mg/kg, ip by LC/MS/MS analysis; type: ADME, organism-based
[10] = Half life in mouse lung at 5 mg/kg, ip by LC/MS/MS analysis; type: ADME, organism-based
Liver [11] = experiment: Metabolic stability in human liver microsomes assessed as compound remaining at 10 uM after 1 hr by LC-MS/MS analysis; type: ADME, microsome
Procedure, shortened: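 Compound stability was measured in human or mouse liver microsomes as percent remaining after 1 h. Data came from two independent experiments, each run in triplicate.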

Mus musculus = experiment: Antiasthamatic effect in BALB/c mouse model of ovalbumin-induced asthma assessed as inhibition of airway hyperresponsiveness at 40 mg/kg, ip bid for 5 days; type: functional, organism-based
[12] = Cytotoxicity in HEK293 cells after 48 hrs by Cell-titer Glo reagent based assay; conditions: human, read-out: LD50; procedure, shortened: as §1

COc1ccc2c(c1)C(=O)N1CCC[C@H]1c1c(C(=O)N(C)C)ncn1-2
t1/2 (Liver [1]): 63.3 min
Tmax [2]: 3 min
CC50 at 48 h [3]: > 400 µM
Drug metabolism (Blood [4]): Metabolite_Detected
inhibition (Cavia porcellus): Active
Drug metabolism (Blood [5]): Metabolite_Notdetected
Activity [6]: 161 to 179%
half-life [7]: 10.3 min
Activity [8]: 319 to 545%
Tmax [9]: 10 min
half-life [10]: 11.7 min
Stability (Liver [11]): 92.4%
Activity (Mus musculus): Active
CC50 at 48 h [12]: > 400 µM
